Measurements from ChEMBL document CHEMBL2331476, “A novel semisynthetic flavonoid 7-O-galloyltaxifolin upregulates heme oxygenase-1 in RAW264.7 cells via MAPK/Nrf2 pathway” (J Med Chem, 2013).
Calls of active or inactive are those of the source. No cut-off for these calls is given here.

How the values were obtained:
[1] = target: T1, Nuclear factor erythroid 2-related factor 2 (Mus musculus) (UniProt Q60795); assay: Activation of Nrf2 in mouse RAW264.7 cells assessed as induction of Hmox1 mRNA expression at 50 uM after 6 hrs by real-time PCR analysis in presence of SB203580; format: cell-based
T1 sequence (whole entry): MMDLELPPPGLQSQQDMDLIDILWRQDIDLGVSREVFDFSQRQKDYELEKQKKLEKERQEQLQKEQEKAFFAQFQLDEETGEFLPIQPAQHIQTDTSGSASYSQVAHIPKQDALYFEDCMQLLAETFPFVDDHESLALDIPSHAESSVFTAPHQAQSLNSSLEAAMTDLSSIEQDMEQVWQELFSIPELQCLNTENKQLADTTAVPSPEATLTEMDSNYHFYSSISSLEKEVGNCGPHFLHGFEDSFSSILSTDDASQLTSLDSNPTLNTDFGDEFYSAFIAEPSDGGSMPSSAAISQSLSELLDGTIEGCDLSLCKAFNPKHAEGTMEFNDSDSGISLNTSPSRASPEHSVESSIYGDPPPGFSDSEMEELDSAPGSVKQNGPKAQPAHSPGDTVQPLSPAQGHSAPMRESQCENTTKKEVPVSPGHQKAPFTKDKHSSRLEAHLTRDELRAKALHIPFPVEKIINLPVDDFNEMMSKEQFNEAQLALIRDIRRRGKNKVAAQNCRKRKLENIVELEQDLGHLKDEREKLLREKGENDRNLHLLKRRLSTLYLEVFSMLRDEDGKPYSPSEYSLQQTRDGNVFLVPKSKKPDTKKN
In short: (§1)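 Pretreatment 30 min with 0.1% DMSO, 15 μM PD98059, 15 μM SB203580 or 30 μM SP600125, then 50 μM agent for 6 h in serum-free medium. Hmox1 mRNA by TaqMan qPCR normalized to Gapdh, given as percent of agent-induced expression; mean ± SD of three experiments.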

[2] = target: T1, Nuclear factor erythroid 2-related factor 2 (Mus musculus); assay: Activation of Nrf2 in mouse RAW264.7 cells assessed as induction of Hmox1 mRNA expression at 50 uM after 6 hrs by real-time PCR analysis in presence of PD98059; format: cell-based; in short: as §1
[3] = target: Mitogen-activated protein kinase 8 (Mus musculus) (UniProt Q91Y86); assay: Activation of JNK1 in mouse RAW264.7 cells assessed as phosphorylation at Thr183/Tyr185 at 50 uM after 30 mins by Western blotting analysis; format: cell-based
In short: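 Serum-starved RAW264.7 cells exposed in serum-free medium for 30 min to 4 h; 5 μM anisomycin for 30 min as positive control. Whole-cell lysates (30 μg/lane) blotted for JNKs dually phosphorylated at Thr183/Tyr185 and total JNKs, chemiluminescent detection.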

[4] = target: T2, MAP kinase p38 (Homo sapiens) (UniProt O15264+Q15759+Q16539+P53778); assay: Activation of p38MAPK in mouse RAW264.7 cells assessed as phosphorylation at Thr180/Tyr182 at 50 uM after 1 hr by Western blotting analysis; format: cell-based
In short: (§2)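 p38 phosphorylation at Thr180/Tyr182 and total p38 probed in whole-cell lysates (35 μg/lane) of serum-starved RAW264.7 cells treated for 30 min to 4 h in serum-free medium. Positive controls were 5 μM anisomycin or 75 ng/mL EGF for 30 min. Chemiluminescent Western detection.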

[5] = target: T2, MAP kinase p38 (Homo sapiens); assay: Activation of p38MAPK in mouse RAW264.7 cells assessed as phosphorylation at Thr180/Tyr182 at 50 uM after 30 mins to 4 hrs by Western blotting analysis; format: cell-based; conditions: TDE = time-dependent effect; in short: as §2
[6] = target: T1, Nuclear factor erythroid 2-related factor 2 (Mus musculus); assay: Activation of Nrf2 in mouse RAW264.7 cells assessed as cytosolic accumulation at 50 uM after 2 hrs by Western blotting analysis; format: cell-based
In short: (§3)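 Serum-starved RAW264.7 cells treated 30 min to 3 h (10-50 μM for 3 h, or 50 μM time course); 0.1% DMSO control, 50 μM quercetin positive control. Cytosolic fraction from hypotonic HEPES pH 7.9 buffer with 0.1% NP-40; nuclear fraction by 420 mM NaCl extraction. 30 μg/lane blotted for Nrf2 and actin; Nrf2/actin densitometry, mean of three experiments.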

[7] = target: T1, Nuclear factor erythroid 2-related factor 2 (Mus musculus); assay: Activation of Nrf2 in mouse RAW264.7 cells assessed as nuclear accumulation at 25 uM after 3 hrs by Western blotting analysis; format: cell-based; in short: as §3
[8] = target: T1, Nuclear factor erythroid 2-related factor 2 (Mus musculus); assay: Activation of Nrf2 in mouse RAW264.7 cells assessed as upregulation of HO1 protein expression at 10 to 50 uM after 6 hrs by Western blotting analysis; format: cell-based
In short: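 HO-1 protein in whole-cell lysates (20 μg/lane) of serum-starved RAW264.7 cells after 6 h at 10-50 μM or 50 μM for 1-6 h in serum-free medium, 0.1% DMSO control. Chemiluminescent Western blot; HO-1 densitometry normalized to actin, mean of three experiments.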

[9] = target: T1, Nuclear factor erythroid 2-related factor 2 (Mus musculus); assay: Activation of Nrf2 in mouse RAW264.7 cells assessed as upregulation of Hmox1 gene expression at 50 uM after 6 hrs by real-time PCR analysis relative to GAPDH mRNA expression; format: cell-based
In short: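 Serum-starved RAW264.7 cells were exposed for 6 h in serum-free medium against a 0.1% DMSO control. Total RNA (2 μg) was reverse-transcribed, then TaqMan qPCR run for Hmox1 and Gapdh over 40 cycles. Crossing points were taken by second-derivative maximum, and fold change calculated by the 2^−ΔΔCT method normalized to Gapdh. Mean ± SD of three experiments.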

RAW264.7 [10] = assay: Drug metabolism in mouse RAW264.7 cells assessed as 7-O-galloylquercetin level at 50 uM after 6 hrs by HPLC/ESI-QqTOF/MS analysis; format: ADME, cell-based; conditions: raw264.7, 6 h
In short: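 Cells given 50 μM for up to 6 h, then scraped, washed twice in PBS and sonicated in methanol with 5% acetic acid. Supernatant analysed by UPLC on a phenyl column (water/1% acetic acid/methanol to methanol gradient, 35 °C) with negative ESI-QqTOF MS. Contents expressed as nmol per 10⁶ cells.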

RAW264.7 [11] = assay: Stability in mouse RAW264.7 cells assessed as gallic acid level at 50 uM after 6 hrs by HPLC/MS analysis; format: ADME, cell-based; conditions: raw264.7, 6 h
RAW264.7 [12] = assay: Induction of ROS generation in mouse RAW264.7 cells at 50 uM after 2 hrs by flow cytometric analysis; format: functional
In short: (§4)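 Serum-starved RAW264.7 cells treated 2 h at 10-50 μM; 100 μM TBHP for 30 min as positive control. Medium replaced, cells loaded with 10 μM carboxy-H₂DCFDA for 15 min at 37 °C. Flow cytometry (488 nm excitation, 525 nm emission, 10,000 events) gave percentage of cells with raised ROS; mean ± SD of three experiments.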

RAW264.7 [13] = assay: Induction of ROS generation in mouse RAW264.7 cells at 25 uM after 2 hrs by flow cytometric analysis; format: functional; in short: as §4

Chain of Mitogen-activated protein kinase 8 (Mus musculus) (Q91Y86 whole entry): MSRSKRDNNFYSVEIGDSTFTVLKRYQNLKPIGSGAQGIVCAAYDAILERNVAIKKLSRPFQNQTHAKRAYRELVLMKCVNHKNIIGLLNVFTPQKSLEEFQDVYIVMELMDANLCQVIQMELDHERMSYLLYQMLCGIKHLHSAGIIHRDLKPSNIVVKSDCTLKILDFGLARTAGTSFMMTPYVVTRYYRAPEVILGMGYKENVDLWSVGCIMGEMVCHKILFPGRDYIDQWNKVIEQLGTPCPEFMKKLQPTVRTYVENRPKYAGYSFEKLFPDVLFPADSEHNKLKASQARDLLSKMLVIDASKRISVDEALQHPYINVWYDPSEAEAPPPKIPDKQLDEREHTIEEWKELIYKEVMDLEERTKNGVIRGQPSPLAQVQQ

Activity [1]: inactive
Activity [2]: inactive
Activity [3]: Active
Activity [4]: Active
Activity [5]: tde
Activity [6]: Active
Activity [7]: Active
Activity [8]: Dose-dependent effect
fold change (FC) [9]: 13.4
Drug metabolism (RAW264.7 [10]): Active
Stability (RAW264.7 [11]): Stable
Compound: O=C(Oc1cc(O)c2c(c1)O[C@H](c1ccc(O)c(O)c1)[C@@H](O)C2=O)c1cc(O)c(O)c(O)c1
Activity (RAW264.7 [12]): 29%
Activity (RAW264.7 [13]): 19%
